According to ChEMBL document CHEMBL2069182, “Discovery and optimization of a novel series of GPR142 agonists for the treatment of type 2 diabetes mellitus” (Bioorg Med Chem Lett, 2012):

How the values were obtained:
[1] = molecular target: T1, Probable G-protein coupled receptor 142 (Homo sapiens, UniProt Q7Z601); test: Agonist activity at human GPR142 expressed in HEK293 cells assessed as inositol phosphate accumulation using [3H]-inositol after 1 hr by scintillation counting; type: functional, cell-based
T1 sequence (Q7Z601 whole entry): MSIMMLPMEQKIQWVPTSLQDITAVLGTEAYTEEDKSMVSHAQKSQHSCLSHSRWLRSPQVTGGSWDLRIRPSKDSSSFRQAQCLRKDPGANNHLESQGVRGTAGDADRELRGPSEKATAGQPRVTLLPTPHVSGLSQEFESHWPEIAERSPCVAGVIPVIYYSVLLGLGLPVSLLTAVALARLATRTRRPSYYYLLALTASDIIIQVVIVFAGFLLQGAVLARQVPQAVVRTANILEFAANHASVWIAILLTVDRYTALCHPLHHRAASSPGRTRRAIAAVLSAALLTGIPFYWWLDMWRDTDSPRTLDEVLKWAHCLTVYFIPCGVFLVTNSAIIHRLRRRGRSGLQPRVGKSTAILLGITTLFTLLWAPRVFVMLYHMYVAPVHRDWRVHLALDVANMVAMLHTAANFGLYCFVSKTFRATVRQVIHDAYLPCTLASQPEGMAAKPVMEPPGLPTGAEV
Summary of the method: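 HEK293 cells plated at 25,000/well, next day (80–90% confluent) transfected with 100 ng receptor plasmid per well by Lipofectamine; after 6 h switched to inositol-free DMEM/10% dialyzed FCS with 1 µCi/mL [3H]-inositol overnight. Washed in HBSS, then compound dilutions (DMSO) in HBSS/0.01% BSA plus 10 mM LiCl, 37 °C, 1 h. Lysed in ice-cold 20 mM formic acid, 4 °C 5 h, then yttrium silicate SPA beads, scintillation counting. Emax as % of maximal response to 10 mM tryptophan.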

[2] = molecular target: T1, Probable G-protein coupled receptor 142; test: Agonist activity at human GPR142 expressed in HEK293 cells assessed as inositol phosphate accumulation using [3H]-inositol after 1 hr by scintillation counting in presence of human serum; type: functional, cell-based
Summary of the method: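 Same transfected HEK293 [3H]-inositol IP accumulation protocol as buffer assay, but compound incubation (10 mM LiCl, 37 °C, 1 h) run in 100% human serum instead of HBSS/0.01% BSA. Formic acid lysis, SPA bead scintillation read-out. Emax expressed as % of maximal 10 mM tryptophan response.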

[3] = molecular target: T2, Probable G-protein coupled receptor 142 (Homo sapiens) (UniProt Q7Z601); test: Agonist activity at human GPR142 expressed in HEK293 cells assessed as inositol phosphate accumulation using [3H]-inositol after 1 hr by scintillation counting relative to tryptophan; type: functional, cell-based
T2 sequence (whole entry): T1 sequence (Q7Z601 whole entry)
Summary of the method: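 HEK293 cells on poly-D-lysine were transfected next day with 100 ng receptor plasmid/well, then labelled overnight with 1 µCi/mL [3H]-inositol in inositol-free DMEM/10% dialyzed FCS. Cells got graded compound in HBSS/0.01% BSA with 10 mM LiCl for 1 h at 37 °C. They were lysed in ice-cold 20 mM formic acid and counted with yttrium silicate SPA beads. EC50 given; Emax as % of maximal tryptophan response at 10 mM.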

CYP2D6 = CYP2D6 (Homo sapiens, UniProt P10635); test: Inhibition of CYP2D6 at 3 uM; type: ADME
CYP3A4 = CYP3A4 (Homo sapiens, UniProt P08684); test: Inhibition of CYP3A4 at 3 uM; type: ADME
[4] = Induction of insulin secretion in mouse pancreatic islets in presence of 16.7 mM of glucose relative to control; type: functional; conditions: Pancreatic islet
Summary of the method: (§1)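 Isolated mouse islets stimulated in 16.7 mM glucose with 0.625% HSA and 1% DMSO; insulin secretion measured, Emax reported as percentage.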

[5] = molecular target: T2, Probable G-protein coupled receptor 142 (Homo sapiens); test: Agonist activity at human GPR142 expressed in HEK293 cells assessed as inositol phosphate accumulation using [3H]-inositol after 1 hr by scintillation counting in presence of human serum relative to tryptophan; type: functional, cell-based
Summary of the method: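 Transiently transfected HEK293 cells were labelled overnight with 1 µCi/mL tritiated inositol, then given graded compound in 100% human serum (in place of HBSS/0.01% BSA) with 10 mM LiCl for 1 h at 37 °C. Lysis was in ice-cold 20 mM formic acid, with SPA-bead scintillation read-out. EC50 given; Emax as % of maximal tryptophan response.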

[6] = Induction of insulin secretion in mouse pancreatic islets in presence of 16.7 mM of glucose; type: functional; conditions: Pancreatic islet; summary of the method: as §1
[7] = Metabolic stability in human liver microsomes assessed as compound remaining after 30 mins; type: ADME, Microsome; conditions: read-out: Stability
Summary of the method: (§2)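 Human or rat liver microsomes incubated with compound for 30 min; percent parent remaining quantified by LC/MS in a high-throughput format.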

[8] = Mean residence time in rat at 0.5 mg/kg, iv; type: ADME, organism-based; design: dose 0.5 mg/kg, route intravenous; conditions: in vivo
Summary of the method: (§3)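 Rats dosed iv at 0.5 mg/kg; clearance, steady-state volume of distribution and mean residence time derived.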

[9] = Metabolic stability in rat liver microsomes assessed as compound remaining after 30 mins; type: ADME, Microsome; conditions: read-out: Stability; summary of the method: as §2
[10] = Volume of distribution at steady state in rat at 0.5 mg/kg, iv; type: ADME, organism-based; design: dose 0.5 mg/kg, route intravenous; conditions: in vivo, read-out: Vdss; summary of the method: as §3
Cytochrome P450 3A4 = Cytochrome P450 3A4 (Homo sapiens, UniProt P08684); test: Inhibition of CYP3A4; type: ADME
Cytochrome P450 2D6 = Cytochrome P450 2D6 (Homo sapiens, UniProt P10635); test: Inhibition of CYP2D6; type: ADME
[11] = Oral bioavailability in rat at 2 mg/kg; type: ADME, organism-based; conditions: in vivo
Summary of the method: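 Rats given 2.0 mg/kg po; bioavailability (%F) determined against iv dosing at 0.5 mg/kg.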

Rattus norvegicus = test: Clearance in rat at 0.5 mg/kg, iv; type: ADME, organism-based; design: dose 0.5 mg/kg, route intravenous; conditions: in vivo; summary of the method: as §3
[12] = molecular target: T3, Probable G-protein coupled receptor 142 (Mus musculus, UniProt Q7TQN9); test: Agonist activity at mouse GPR142 assessed as inositol phosphate accumulation; type: functional
T3 sequence (Q7TQN9 whole entry): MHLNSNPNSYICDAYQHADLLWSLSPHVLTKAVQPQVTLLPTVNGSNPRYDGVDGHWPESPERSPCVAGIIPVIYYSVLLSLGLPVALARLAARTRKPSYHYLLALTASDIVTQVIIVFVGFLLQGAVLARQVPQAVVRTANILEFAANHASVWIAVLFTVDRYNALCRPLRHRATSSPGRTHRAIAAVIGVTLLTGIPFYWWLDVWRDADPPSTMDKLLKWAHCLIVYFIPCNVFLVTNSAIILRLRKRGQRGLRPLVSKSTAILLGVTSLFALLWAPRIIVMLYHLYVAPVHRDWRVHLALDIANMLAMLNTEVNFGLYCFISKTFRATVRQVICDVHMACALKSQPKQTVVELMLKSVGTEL

[13] = Half life in rat hepatocytes; type: ADME, cell-based, Liver, Hepatocyte
Hepatocyte = test: Clearance in rat hepatocytes assessed per 10^-6 cells; type: ADME, cell-based
Cytochrome P450 2C9 = Cytochrome P450 2C9 (Homo sapiens, UniProt P11712); test: Inhibition of CYP2C9; type: ADME
Cytochrome P450 2C9, sequence (P11712 whole entry): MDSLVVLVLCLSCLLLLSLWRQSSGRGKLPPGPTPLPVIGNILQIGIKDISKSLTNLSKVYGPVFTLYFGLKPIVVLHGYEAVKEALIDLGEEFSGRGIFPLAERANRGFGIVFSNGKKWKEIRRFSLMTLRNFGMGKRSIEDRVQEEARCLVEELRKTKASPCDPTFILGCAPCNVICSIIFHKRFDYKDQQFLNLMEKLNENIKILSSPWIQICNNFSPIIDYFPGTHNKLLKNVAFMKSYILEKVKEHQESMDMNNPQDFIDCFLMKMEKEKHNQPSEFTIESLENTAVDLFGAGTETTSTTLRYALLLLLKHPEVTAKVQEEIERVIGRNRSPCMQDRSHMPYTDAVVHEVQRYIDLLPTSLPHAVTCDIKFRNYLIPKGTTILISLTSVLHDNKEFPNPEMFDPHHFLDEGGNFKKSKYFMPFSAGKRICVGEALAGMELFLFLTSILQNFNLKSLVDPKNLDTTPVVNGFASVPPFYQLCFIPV

CYP2D6, sequence (P10635 whole entry): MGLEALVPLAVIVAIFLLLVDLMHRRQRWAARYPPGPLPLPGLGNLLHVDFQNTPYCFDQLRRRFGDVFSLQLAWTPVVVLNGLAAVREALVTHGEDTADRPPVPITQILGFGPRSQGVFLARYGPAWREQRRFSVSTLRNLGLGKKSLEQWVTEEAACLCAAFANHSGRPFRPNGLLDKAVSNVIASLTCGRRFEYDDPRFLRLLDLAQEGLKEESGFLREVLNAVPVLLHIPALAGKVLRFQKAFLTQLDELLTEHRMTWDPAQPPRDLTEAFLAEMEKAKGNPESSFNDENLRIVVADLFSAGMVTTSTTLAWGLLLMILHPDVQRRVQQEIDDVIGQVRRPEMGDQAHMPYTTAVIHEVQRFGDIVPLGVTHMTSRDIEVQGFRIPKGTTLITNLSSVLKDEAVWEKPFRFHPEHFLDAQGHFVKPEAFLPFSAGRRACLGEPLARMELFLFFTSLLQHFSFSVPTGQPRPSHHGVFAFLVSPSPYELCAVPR
CYP3A4, sequence (P08684 whole entry): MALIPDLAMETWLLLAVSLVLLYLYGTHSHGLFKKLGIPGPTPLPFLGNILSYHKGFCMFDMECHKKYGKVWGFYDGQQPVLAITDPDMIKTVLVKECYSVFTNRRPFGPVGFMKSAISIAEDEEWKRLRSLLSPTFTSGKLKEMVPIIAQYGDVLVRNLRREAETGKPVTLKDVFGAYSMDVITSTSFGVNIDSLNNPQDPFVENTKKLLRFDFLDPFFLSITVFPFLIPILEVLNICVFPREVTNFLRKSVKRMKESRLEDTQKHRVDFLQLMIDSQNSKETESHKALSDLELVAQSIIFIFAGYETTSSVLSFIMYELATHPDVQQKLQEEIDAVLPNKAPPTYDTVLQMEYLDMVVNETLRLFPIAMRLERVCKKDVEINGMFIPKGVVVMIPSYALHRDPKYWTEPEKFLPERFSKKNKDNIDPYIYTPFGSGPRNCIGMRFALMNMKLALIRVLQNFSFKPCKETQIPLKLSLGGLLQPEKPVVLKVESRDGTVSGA
Cytochrome P450 2D6, sequence (P10635 whole entry): as the sequence (P10635 whole entry) above
Cytochrome P450 3A4, sequence (P08684 whole entry): as the sequence (P08684 whole entry) above

Row | SMILES | EC50 [1] [µM] | Emax [3] [%] | inhibition at 3 µM (CYP2D6) [%] | inhibition at 3 µM (CYP3A4) [%] | further results
1 | NCC(=O)Nc1cc(-c2ccncc2)c[nH]c1=O | > 33 | – | – | – | –
2 | N[C@@H](Cc1ccc(Cl)cc1)C(=O)Nc1cc(-c2ccncc2)c[nH]c1=O | 3.8 | 105 | – | – | –
3 | N[C@@H](Cc1cccc(Cl)c1)C(=O)Nc1cc(-c2ccncc2)c[nH]c1=O | > 33 | 50 | – | – | –
4 | N#Cc1ccc(C[C@H](N)C(=O)Nc2cc(-c3ccncc3)c[nH]c2=O)cc1 | 4.6 | 79 | – | – | –
5 | O=C(CCc1ccccc1)Nc1cc(-c2ccncc2)c[nH]c1=O | > 33 | – | – | – | –
6 | O=C(Nc1cc(-c2ccncc2)c[nH]c1=O)[C@H](Cc1ccccc1)NCc1ccccc1 | 0.83 | 97 | – | – | –
7 | O=C(Nc1cc(-c2ccncc2)c[nH]c1=O)[C@H](Cc1ccccc1)NCC1CC1 | 0.76 | 106 | – | – | –
8 | N[C@@H](Cc1ccccc1Cl)C(=O)Nc1cc(-c2ccncc2)c[nH]c1=O | > 33 | 42 | – | – | –
9 | N[C@@H](Cc1ccccc1)C(=O)Nc1cc(-c2ccncc2)c[nH]c1=O | 4.8 | 115 | – | – | EC50 [12]: 1.4 µM
10 | N[C@H](C(=O)Nc1cc(-c2ccncc2)c[nH]c1=O)c1ccccc1 | > 33 | – | – | – | –
11 | CC(=O)N[C@@H](Cc1ccccc1)C(=O)Nc1cc(-c2ccncc2)c[nH]c1=O | > 33 | – | – | – | –
12 | Cc1ccc(C[C@H](N)C(=O)Nc2cc(-c3ccncc3)c[nH]c2=O)cc1 | 6.6 | 73 | – | – | –
13 | N[C@@H](CC1CCCCC1)C(=O)Nc1cc(-c2ccncc2)c[nH]c1=O | > 33 | 30 | – | – | –
14 | N[C@@H](Cc1ccc(F)cc1)C(=O)Nc1cc(-c2ccncc2)c[nH]c1=O | 4.2 | 102 | – | – | –
15 | N[C@H](Cc1ccccc1)C(=O)Nc1cc(-c2ccncc2)c[nH]c1=O | 13 | 93 | – | – | –
16 | COc1ccc(C[C@H](N)C(=O)Nc2cc(-c3ccncc3)c[nH]c2=O)cc1 | 25 | 40 | – | – | –
17 | O=C(Nc1cc(-c2ccncc2)c[nH]c1=O)[C@H](Cc1ccccc1)NCCc1ccccc1 | 0.78 | 67 | – | – | –

Further lines, with some results ahead:

Row | EC50 [1] [µM] | Emax [3] [%] | inhibition at 3 µM (CYP2D6) [%] | inhibition at 3 µM (CYP3A4) [%] | SMILES | further results
18 | 0.24 | – | – | – | COc1ccc(NC(=O)[C@H](Cc2ccccc2)NCc2cscn2)cc1-c1ccncc1 | EC50 [2]: 0.98 µM
19 | 1.9 | – | 12 | 30 | Cn1ccc(-c2cccc(NC(=O)[C@H](Cc3ccccc3)NCc3cscn3)c2)n1 | –
20 | 0.067 | – | 95 | 97 | O=C(Nc1cccc(-c2ccncc2)c1)[C@H](Cc1ccccc1)NCc1cscn1 | EC50 [2]: 0.97 µM
21 | 0.093 | 120 | 95 | 97 | O=C(Nc1cc(-c2ccncc2)c[nH]c1=O)[C@H](Cc1ccccc1)NCc1cscn1 | Emax [4]: 88%; Emax [5]: 100%; EC50 [2]: 0.5 µM; EC50 [6]: 2.7 µM
22 | 3.3 | – | 36 | 24 | O=C(Nc1ccccc1)[C@H](Cc1ccccc1)NCc1cscn1 | –
23 | 0.067 | 90 | 20 | 22 | Cc1cc(-c2c[nH]c(=O)c(NC(=O)[C@H](Cc3ccccc3)NCc3cscn3)c2)ccn1 | remaining at 0.5 h [7]: 10%; Emax [5]: 97%; MRT [8]: 18 min; remaining at 0.5 h [9]: 11%; EC50 [2]: 0.29 µM; Vd [10]: 0.75 L/kg; IC50 (Cytochrome P450 3A4): > 30 µM; IC50 (Cytochrome P450 2D6): > 30 µM; bioavailability [11]: 19%; clearance (Rattus norvegicus): 2.6 L/h/kg
24 | 0.64 | – | 46 | 57 | O=C(Nc1cccc(-c2ccccc2)c1)[C@H](Cc1ccccc1)NCc1cscn1 | –
25 | 0.23 | – | 21 | 24 | Cn1cc(-c2c[nH]c(=O)c(NC(=O)[C@H](Cc3ccccc3)NCc3cscn3)c2)cn1 | –
26 | 0.053 | – | – | – | COc1cc(NC(=O)[C@H](Cc2ccccc2)NCc2cscn2)cc(-c2ccncc2)c1 | EC50 [2]: 0.81 µM
27 | 0.36 | – | – | – | O=C(Nc1nccc(-c2ccncc2)n1)[C@H](Cc1ccccc1)NCc1cscn1 | EC50 [2]: 0.29 µM
28 | 0.2 | – | 29 | 18 | O=C(Nc1cc(-c2ccn[nH]2)c[nH]c1=O)[C@H](Cc1ccccc1)NCc1cscn1 | –
29 | 0.067 | – | 36 | 59 | O=C(Nc1cccc(-c2cc[nH]n2)c1)[C@H](Cc1ccccc1)NCc1cscn1 | –
30 | 0.18 | – | 42 | 36 | Cn1cc(-c2cccc(NC(=O)[C@H](Cc3ccccc3)NCc3cscn3)c2)cn1 | –
31 | 0.18 | – | 90 | 82 | O=C(Nc1cccc(-c2cn[nH]c2)c1)[C@H](Cc1ccccc1)NCc1cscn1 | –
32 | 0.052 | – | 74 | 63 | Cc1cc(-c2cccc(NC(=O)[C@H](Cc3ccccc3)NCc3cscn3)c2)ccn1 | –
33 | 0.11 | – | – | – | O=C(O)c1cc(NC(=O)[C@H](Cc2ccccc2)NCc2cscn2)cc(-c2ccncc2)c1 | MRT [8]: 12 min; half-life [13]: 39 min; remaining at 0.5 h [9]: 74%; CLH (Hepatocyte): 18 µL/min; EC50 [2]: 0.48 µM; Vd [10]: 0.5 L/kg; IC50 (Cytochrome P450 3A4): > 30 µM; IC50 (Cytochrome P450 2D6): > 30 µM; bioavailability [11]: 0%; IC50 (Cytochrome P450 2C9): > 30 µM; clearance (Rattus norvegicus): 2.9 L/h/kg
34 | 0.21 | – | 42 | 38 | Nc1cc(-c2cccc(NC(=O)[C@H](Cc3ccccc3)NCc3cscn3)c2)ccn1 | –
35 | 0.089 | – | – | – | COc1ccc(-c2ccncc2)cc1NC(=O)[C@H](Cc1ccccc1)NCc1cscn1 | EC50 [2]: 1 µM
